Source: paper PMC12065821 (Scientific Reports, 2025)
Where a SMILES comes first, the peptide text is derived from it. Bridges are numbered along the chain shown (N, C = ends). [ ]: non-standard residue; d: D form. The star is where a group is joined. X1 = CC[C@H](C)CCCCC(=O)*; Dab = NCC[C@H](N)C(=O)O

Experiments:
[1] = PK-TD model, PK component; format: in vivo; details: rats, single i.p. CMS 10 mg/kg CBA, one-compartment PK-TD model, mean ± SD
How it was run: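 Plasma prodrug and formed colistin/colistin B concentrations after i.p. dosing were fitted by a compartmental model. The final model used one compartment each for prodrug and formed drug, a conversion rate constant, and linear first-order total clearance from both. Fit was judged by R², AIC, BIC and visual inspection. Estimates are mean ± SD.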

[2] = cited from earlier work
[3] = Plasma PK of CMS/CMS-E2 and formed colistin/colistin B; format: in vivo, rats; details: rat plasma, LC-MS/MS, NCA, mean ± SD
How it was run: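 Male Sprague-Dawley rats were dosed once i.p. in saline, and serial jugular-vein blood was taken before and after dosing. Blood was heparinised (1%), spun at 4,982 × g for 10 min at 4 °C, and plasma stored at −70 °C. Plasma (40 µL) went through WCX solid-phase extraction with polymyxin B1 internal standard, then LC-MS/MS. Prodrug was total (acid-hydrolysed) minus free analyte. […] Values are mean ± SD, compared by Wilcoxon rank sum.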

[4] = rats; CMS and formed colistin; cited from earlier work
patients = details: cited from earlier work
[5] = Kidney PK of CMS/CMS-E2 and formed colistin/colistin B; format: in vivo, rats; details: for Kp: kidney (cortex) / plasma, colistin/colistin B; for Cmax formed colistin/colistin B in kidneys / Cmax CMS/CMS-E2 in kidneys: mean ± SD
How it was run: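 Male Sprague-Dawley rats (300 ± 15 g) got one i.p. dose in saline. At each sampling time rats were anaesthetised with tiletamine-zolazepam (40 mg/kg) and killed, and the left kidney was frozen at −70 °C. Kidney cortex was homogenised in saline (1:10 m/v, 1% BSA). Samples went through WCX solid-phase extraction with polymyxin B1 internal standard, then LC-MS/MS. Prodrug was calculated as total (after […] sulfuric acid hydrolysis) minus free colistin/colistin B. Parameters came from non-compartmental analysis.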

rats [6] = assay: Regression of kidney colistin/colistin B concentrations against CR, BUN, SQS; format: in vivo; details: 95% CI
rats [7] = assay: Kidney injury biomarkers: plasma CR and BUN; format: in vivo; details: rat plasma, mean ± SD
How it was run: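 Rats (male Sprague-Dawley) received one i.p. injection in saline, with a saline control group. Plasma came from serial heparinised jugular-vein samples, plus blood taken at sacrifice in a second cohort. Creatinine and blood urea nitrogen were measured on an automatic biochemical analyser. Peak levels and times to peak were taken from the time profiles and given as mean ± SD.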

rats [8] = assay: PK-TD model, TD component; format: in vivo; details: i.p., mean ± SD
How it was run: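 Plasma creatinine and BUN time courses were linked to plasma colistin/colistin B through an indirect hypothetical effect compartment. K_e is the rate constant from the central to the effect compartment. The effect was linear: E = E₀ + S·C_e, with E₀ the pre-dose baseline. T_lag was calculated as 1/K_e. Fit was judged by R², AIC, BIC and visual inspection. Parameters are mean ± SD.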

[9] = physiologically-based PK model; cited from earlier work
rats [10] = assay: Maximal tolerability dose; format: in vivo; details: intraperitoneal
rats [11] = assay: Renal histological examination; format: in vivo; details: rat kidney; for histological lesions during the first 2 h: PAS stain; for maximal SQS: mean ± SD, SD
[12] = cited from earlier work; remark: listed apart in the source
[13] = test system: human kidney proximal tubular HK-2 cells; details: identical dose of 0.75 mM; cited from earlier work
[14] = single i.p. CMS or CMS-E2 20 mg/kg CBA
[15] = rat kidney cortex, single i.p. CMS 10 mg/kg CBA, LC-MS/MS, NCA
[16] = rat kidney cortex, single i.p. CMS 10 mg/kg CBA, LC-MS/MS, SD
[17] = rat kidney cortex, single i.p. CMS 20 mg/kg CBA, LC-MS/MS, NCA
[18] = rat kidney cortex, single i.p. CMS or CMS-E2 20 mg/kg CBA, LC-MS/MS, NCA
[19] = rat kidney cortex, single i.p. CMS or CMS-E2 20 mg/kg CBA, LC-MS/MS, SD
[20] = rats, single i.p. CMS or CMS-E2 20 mg/kg CBA

## CC[C@H](C)CCCCC(=O)N[C@@H](CCN)C(=O)N[C@H](C(=O)N[C@@H](CCN)C(=O)N[C@H]1CCNC(=O)[C@H]([C@@H](C)O)NC(=O)[C@H](CCN)NC(=O)[C@H](CCN)NC(=O)[C@H](CC(C)C)NC(=O)[C@@H](CC(C)C)NC(=O)[C@H](CCN)NC1=O)[C@@H](C)O [colistin, Colistin] (X1-[Dab]T[Dab][Dab][Dab][dL]L[Dab][Dab]T; lactam 4-C)
[1]
  CLcolistin/colistin B (total body clearance): 2.57 ± 0.420 mL/min/kg
[2]
  fraction undergoing glomerular filtration into the tubular lumen: 18%
[3]; single i.p. CMS 10 mg/kg CBA
  AUC0-inf formed colistin/colistin B in plasma: 2050 ± 371 ng·h/mL
  Cmax formed colistin/colistin B in plasma: 764 ± 123 ng/mL
  Tmax formed colistin/colistin B in plasma: 2.00 ± 0.00 h
  t1/2 formed colistin/colistin B in plasma: 0.74 ± 0.0768 h
[3]; [14]
  AUC0-inf formed colistin/colistin B in plasma: 23100 ± 7460 ng·h/mL
  Cmax formed colistin/colistin B in plasma: 3990 ± 1520 ng/mL
  Tmax formed colistin/colistin B in plasma: 3.55 ± 0.891 h
  t1/2 formed colistin/colistin B in plasma: 1.88 ± 0.672 h
[4]
  t1/2 in prior reports: 0.533 to 1.8 h
patients; plasma colistin
  steady-state trough concentration associated with increased nephrotoxicity: > 2.2 mg/L
[5]; male, Sprague-Dawley, rat, ip, 10 mg/kg CBA, Kidney/plasma ratio of AUC0-inf, rats, single i.p. CMS 10 mg/kg CBA
  Kp: 31.6
[5]; male, Sprague-Dawley, rat, ip, 10 mg/kg CBA, Kidney/plasma ratio of Cmax, rats, single i.p. CMS 10 mg/kg CBA
  Kp: 13.7
[5]; male, Sprague-Dawley, rat, ip, 20 mg/kg CBA, Kidney/plasma ratio of AUC0-inf, rats, single i.p. CMS or CMS-E2 20 mg/kg CBA
  Kp: 26.1
[5]; male, Sprague-Dawley, rat, kidney cortex, ip, 10 mg/kg CBA, SD
  tissue level at time at 8 h: 3550 ± 594 ng/g
[5]; male, Sprague-Dawley, rat, kidney cortex, ip, 20 mg/kg CBA, SD
  tissue level at time at 24 h: 5970 ± 1850 ng/g
[5]; [15]
  AUC0-inf formed colistin/colistin B in kidneys: 64.7 µg·h/g
  Tmax formed colistin/colistin B in kidneys: 2 h
  t1/2 formed colistin/colistin B in kidneys: 1.21 h
[5]; [16]
  Cmax formed colistin/colistin B in kidneys: 10.4 ± 3.13 µg/g
[5]; [17]
  AUC0-inf formed colistin/colistin B in kidneys: 603 µg·h/g
  t1/2 formed colistin/colistin B in kidneys: 6.23 h
[5]; [18]
  Tmax formed colistin/colistin B in kidneys: 6 h
[5]; [19]
  Cmax formed colistin/colistin B in kidneys: 53.6 ± 11.0 µg/g
[5]; [20]
  Kidney/plasma ratio of Cmax, colistin/colistin B: 12.7
Rats [6]; ordered logistic regression
  regression coefficient between kidney concentration and SQS: 0.10
Rats [6]; simple linear regression
  regression coefficient between kidney concentration and contemporaneous BUN: 0.27
  regression coefficient between kidney concentration and contemporaneous CR: 0.74

## colistin methanesulphonate [CMS]
Rats [7]; single i.p. CMS 10 mg/kg CBA
  peak BUN level: 8.09 ± 1.66 mmol/L
  peak CR level: 31.3 ± 5.41 µmol/L
  time of peak BUN: 5.00 ± 0.00 h
  time of peak CR level: 2.67 ± 1.70 h
Rats [7]; [14]
  peak BUN level: 17.8 ± 3.83 mmol/L
  peak CR level: 93.1 ± 29.8 µmol/L
  time of peak BUN: 7.82 ± 1.34 h
  time of peak CR level: 5.36 ± 1.30 h
[1]
  CLCMS/CMS-E2 (total body clearance): 5.14 ± 0.196 mL/min/kg
  Ka CMS/CMS-E2 (absorption rate): 2.02 ± 0.260 h⁻¹
  V (volume of distribution): 0.194 ± 0.0128 L/kg
Rats [8]; E = E0 + S·Ce
  S (slope between colistin/colistin B concentration in effect compartment and CR): 20.9 ± 9.13 mmol/g
Rats [8]; indirect link PK-TD model, effect = BUN
  Ke (rate from colistin/colistin B central compartment to effect compartment), BUN: 0.157 ± 0.100 h⁻¹
Rats [8]; indirect link PK-TD model, effect = plasma CR
  Ke (rate from colistin/colistin B central compartment to effect compartment), CR: 0.833 ± 0.555 h⁻¹
Rats [8]; reciprocal of Ke, effect = BUN
  Tlag (lag time), BUN: 8.45 ± 4.08 h
Rats [8]; reciprocal of Ke, effect = plasma CR
  Tlag (lag time), CR: 1.73 ± 1.22 h
[9]
  renal CMS conversion: < 1%
[3]; single i.p. CMS 10 mg/kg CBA
  AUC0-inf CMS/CMS-E2 in plasma: 30700 ± 763 ng·h/mL
  CL/F CMS/CMS-E2: 5.42 ± 0.132 mL/min/kg
  Cmax CMS/CMS-E2 in plasma: 21400 ± 727 ng/mL
  Tmax CMS/CMS-E2 in plasma: 0.333 ± 0.118 h
  Vd/F CMS/CMS-E2: 0.213 ± 0.0362 L/kg
  t1/2 CMS/CMS-E2 in plasma: 0.453 ± 0.068 h
[3]; [14]
  AUC0-inf CMS/CMS-E2 in plasma: 149000 ± 69600 ng·h/mL
  CL/F CMS/CMS-E2: 2.99 ± 2.02 mL/min/kg
  Cmax CMS/CMS-E2 in plasma: 39500 ± 13700 ng/mL
  Tmax CMS/CMS-E2 in plasma: 1.30 ± 0.458 h
  Vd/F CMS/CMS-E2: 0.266 ± 0.0816 L/kg
  t1/2 CMS/CMS-E2 in plasma: 1.27 ± 0.557 h
[4]
  t1/2 in prior reports: 0.333 to 0.667 h
patients; meta-analyses
  incidence of CMS-associated nephrotoxicity: up to 48%
[5]; [15]
  Tmax CMS/CMS-E2 in kidneys: 2 h
[5]; [16]
  Cmax CMS/CMS-E2 in kidneys: 64.2 ± 38.1 µg/g
[5]; [18]
  AUC0-inf CMS/CMS-E2 in kidneys: 1620 µg·h/g
  Tmax CMS/CMS-E2 in kidneys: 4 h
  t1/2 CMS/CMS-E2 in kidneys: 1.03 h
[5]; [19]
  Cmax CMS/CMS-E2 in kidneys: 281 ± 92.8 µg/g
[5]; rat kidney, single i.p. CMS 10 mg/kg CBA, LC-MS/MS
  CMS concentration in renal tissue at 6, 8 h: below the lower limit
[5]; rat kidney, single i.p. CMS 20 mg/kg CBA, LC-MS/MS
  CMS concentration in renal tissue at 24 h: below the lower limit
[5]; [20]
  Kidney/plasma ratio of Cmax, CMS/CMS-E2: 7.11
Rats [10]
  maximal tolerability dose: 20 mg/kg CBA
Rats [11]; single i.p. CMS 10 mg/kg CBA
  histological lesions during the first 2 h: No obvious histological lesion
  recovery of histological damage at 8 h: most of the damage was completely recovered
  maximal SQS: 2.00 ± 0.00
Rats [11]; [14]
  histological lesions during the first 2 h: No obvious histological lesion
  maximal SQS: 3.00 ± 0.00
Rats [11]; single i.p. CMS 20 mg/kg CBA
  recovery of histological damage at 24 h: all damage was completely recovered

## colistin A
[12]
  plasma protein binding: 56.6 ± 9.25%
[13]
  apoptotic effect relative to colistin B: three times
